{"source": "ChEMBL document CHEMBL3085728", "about": "“Conformational modifications of gB from herpes simplex virus type 1 analyzed by synthetic peptides” (J Med Chem, 2013)", "key": {"Human alphaherpesvirus 1 [1]": {"system": "Human alphaherpesvirus 1", "test": "Antiviral activity against Herpes simplex virus type 1 assessed as inhibition of viral entry into African green monkey Vero cells compound co-treated with cells and viral inoculum for 45 mins measured after 48 hrs by plaque formation assay", "assay_type": "functional, organism-based", "settings": "Human alphaherpesvirus 1, Vero", "summary_of_the_method": "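Cotreatment: Vero cells exposed to peptide (10–200 μM, serum-free DMEM) together with serial dilutions of LacZ HSV-1 inoculum for 45 min at 37 °C. Nonpenetrated virus inactivated by pH 3.0 citrate, then 48 h at 37 °C in DMEM with CMC; X-gal staining, plaques counted. Triplicates; inhibition percentage vs no-peptide control.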"}, "Human alphaherpesvirus 1 [2]": {"system": "Human alphaherpesvirus 1", "test": "Antiviral activity against Herpes simplex virus type 1 assessed as inhibition of viral entry into African green monkey Vero cells at 20 to 200 uM compound treated post viral titration for 30 mins measured 48 hrs post viral titration by plaque formation assay", "assay_type": "functional, organism-based"}, "Human alphaherpesvirus 1 [3]": {"system": "Human alphaherpesvirus 1", "test": "Antiviral activity against Herpes simplex virus type 1 assessed as inhibition of viral entry into African green monkey Vero cells at 100 uM compound preincubated with virus for 45 mins followed by viral titration measured 48 hrs post viral titration by plaque formation assay relative to control", "assay_type": "functional", "settings": "Human alphaherpesvirus 1, Vero"}, "Vero": {"system": "Vero", "test": "Cytotoxicity against African green monkey Vero cells at 10 to 500 uM after 24 hrs by LDH assay", "assay_type": "cell-based", "settings": "chlorocebus sabaeus", "summary_of_the_method": "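Vero monolayers exposed to peptides at 10, 50, 100, 200, 250 and 500 μM for 24 h; viability read by lactate dehydrogenase release with a commercial cytotoxicity detection kit, compared against untreated cells.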"}}, "note": "pIC50: −log10 of the molar value. Activity calls are given as the source filed them. The rule behind the calls is not given here."}
{"substance": "H-FARLQFTYNHIQRHVRDMEGR-OH", "values": [{"measurement": "pIC50", "setting": "Human alphaherpesvirus 1 [1]", "value": 4.22}, {"measurement": "inhibition", "setting": "Human alphaherpesvirus 1 [2]", "value": "inactive"}, {"measurement": "inhibition at 100 µM", "setting": "Human alphaherpesvirus 1 [3]", "value": 100, "unit": "%"}, {"measurement": "Activity", "setting": "Vero", "value": "Non-toxic"}]}
{"substance": "H-YNHIQRHVNDMLGR-OH", "values": [{"measurement": "inhibition", "setting": "Human alphaherpesvirus 1 [2]", "value": "inactive"}, {"measurement": "inhibition at 100 µM", "setting": "Human alphaherpesvirus 1 [3]", "value": 100, "unit": "%"}, {"measurement": "Activity", "setting": "Vero", "value": "Non-toxic"}]}
{"substance": "H-YNHIQRHVNDMLGRVKKAWEE-OH", "values": [{"measurement": "Activity", "setting": "Vero", "value": "Non-toxic"}]}
